Measurements taken from ChEMBL document CHEMBL3286368, “Delayed and Prolonged Histone Hyperacetylation with a Selective HDAC1/HDAC2 Inhibitor” (ACS Med Chem Lett, 2014).

Columns and labels:
[1] = biological target: Voltage-gated inwardly rectifying potassium channel KCNH2 (Homo sapiens, UniProt Q12809); test: Binding affinity to human ERG
Histone deacetylase 1 = Histone deacetylase 1 (Homo sapiens, UniProt Q13547); assay type: cell-based, HEK293F
HCT-116 = test: cells; assay type: functional, Homo sapiens; settings: Homo sapiens, HCT-116, 72 h
[2] = Solubility of the compound; assay type: physicochemical
Method in brief: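 Solubility determined on the bis-HCl salt, reported in mg/mL.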

Voltage-gated inwardly rectifying potassium channel KCNH2, sequence (Q12809 whole entry): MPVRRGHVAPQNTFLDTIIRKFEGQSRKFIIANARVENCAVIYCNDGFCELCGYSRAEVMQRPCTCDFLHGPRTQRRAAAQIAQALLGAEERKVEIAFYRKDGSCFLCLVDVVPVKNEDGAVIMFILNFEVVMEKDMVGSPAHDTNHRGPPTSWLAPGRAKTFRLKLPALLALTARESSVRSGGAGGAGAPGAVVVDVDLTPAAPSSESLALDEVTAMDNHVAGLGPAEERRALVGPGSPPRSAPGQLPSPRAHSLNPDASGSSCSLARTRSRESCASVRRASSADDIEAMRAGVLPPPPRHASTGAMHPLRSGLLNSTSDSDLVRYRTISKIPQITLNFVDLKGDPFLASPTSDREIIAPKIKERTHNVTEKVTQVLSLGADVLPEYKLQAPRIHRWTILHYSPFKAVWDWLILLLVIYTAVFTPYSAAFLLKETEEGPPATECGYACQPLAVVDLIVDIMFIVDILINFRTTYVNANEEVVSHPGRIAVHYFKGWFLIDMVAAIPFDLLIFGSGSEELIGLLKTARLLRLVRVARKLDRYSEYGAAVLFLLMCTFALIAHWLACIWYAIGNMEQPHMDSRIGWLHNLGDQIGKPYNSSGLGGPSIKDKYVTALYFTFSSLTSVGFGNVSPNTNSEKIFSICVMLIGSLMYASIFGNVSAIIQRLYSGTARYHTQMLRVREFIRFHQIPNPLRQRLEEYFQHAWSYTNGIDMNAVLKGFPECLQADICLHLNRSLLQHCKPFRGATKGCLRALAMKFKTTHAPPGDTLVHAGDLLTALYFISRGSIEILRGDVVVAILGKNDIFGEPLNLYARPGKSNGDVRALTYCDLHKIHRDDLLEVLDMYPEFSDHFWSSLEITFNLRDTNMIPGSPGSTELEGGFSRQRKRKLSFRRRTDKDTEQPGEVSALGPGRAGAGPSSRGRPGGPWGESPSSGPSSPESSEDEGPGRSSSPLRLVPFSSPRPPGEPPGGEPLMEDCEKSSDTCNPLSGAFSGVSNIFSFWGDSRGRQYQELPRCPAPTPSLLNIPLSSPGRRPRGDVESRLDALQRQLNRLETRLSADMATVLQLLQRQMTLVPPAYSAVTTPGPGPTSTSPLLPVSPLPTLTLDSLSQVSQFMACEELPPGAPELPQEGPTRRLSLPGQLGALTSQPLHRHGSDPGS
Histone deacetylase 1, sequence (Q13547 whole entry): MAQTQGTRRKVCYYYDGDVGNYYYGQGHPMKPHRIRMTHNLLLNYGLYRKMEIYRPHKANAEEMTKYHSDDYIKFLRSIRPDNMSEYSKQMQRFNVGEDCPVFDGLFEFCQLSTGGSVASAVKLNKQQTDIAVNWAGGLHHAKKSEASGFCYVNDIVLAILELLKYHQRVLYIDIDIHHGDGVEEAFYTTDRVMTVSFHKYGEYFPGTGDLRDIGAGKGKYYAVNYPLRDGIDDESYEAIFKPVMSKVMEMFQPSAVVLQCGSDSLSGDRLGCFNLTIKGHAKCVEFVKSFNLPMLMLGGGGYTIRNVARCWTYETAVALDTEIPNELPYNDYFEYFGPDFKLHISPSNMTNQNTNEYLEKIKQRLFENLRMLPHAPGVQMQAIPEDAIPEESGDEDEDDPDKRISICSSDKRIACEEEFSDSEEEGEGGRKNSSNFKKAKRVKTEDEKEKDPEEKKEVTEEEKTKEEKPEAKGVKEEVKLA

Compound	IC50 (Histone deacetylase 1) [µM]	GI50 (HCT-116) [µM]	solubility [2] [µg/mL]	Ki [1] [µM]
Nc1ccc(-c2ccc(F)cc2)cc1NC(=O)c1ccc(N2CCC3(CC2)CNC(=O)O3)nc1	0.02	0.71		0.62
Cn1cc(-c2ccc(N)c(NC(=O)c3ccc(N4CCC5(CC4)CNC(=O)O5)nc3)c2)cn1	0.018	2.12		> 10
Cn1cnc(-c2ccc(N)c(NC(=O)c3ccc(N4CCC5(CC4)CNC(=O)O5)nc3)c2)c1	0.051	4.65		> 10
Nc1ccccc1NC(=O)c1ccc(N2CCC3(CC2)CNC(=O)O3)nc1	0.58	5.08		> 10
Cl.Nc1ccc(-c2cccs2)cc1NC(=O)c1ccc(N2CCC3(CC2)CNC(=O)O3)nc1			1300	

More lines, main results first:

IC50 (Histone deacetylase 1) [µM]	GI50 (HCT-116) [µM]	solubility [2] [µg/mL]	Compound	Ki [1] [µM]
0.011	0.27		Nc1ccc(-c2ccsc2)cc1NC(=O)c1ccc(N2CCC3(CC2)CNC(=O)O3)nc1	> 30
0.014	0.89		Cc1csc(-c2ccc(N)c(NC(=O)c3ccc(N4CCC5(CC4)CNC(=O)O5)nc3)c2)c1	2
0.017	0.49		Nc1ccc(-c2ccccc2)cc1NC(=O)c1ccc(N2CCC3(CC2)CNC(=O)O3)nc1	3.4
